Assay results reported in ChEMBL document CHEMBL5252634, “Design, synthesis and in vitro cytotoxicity evaluation of indolo-pyrazoles grafted with thiazolidinone as tubulin polymerization inhibitors” (RSC Med Chem, 2023).

Key:
[1] = tested on: B16-F10; experiment: Cytotoxicity against mouse B16-F10 cells assessed as reduction in cell viability measured after 48 hrs by MTT assay; assay type: functional, cell-based; conditions: B16-F10, 48 h
Method in brief: (§1)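 Cells kept in medium with 10% FBS and 1% antibiotic–antimycotic at 37 °C, 5% CO2. Seeded at 3000–4000 cells/well, grown overnight, then given fresh medium with a range of concentrations (diluted from 10 mM DMSO stocks) for 48 h. MTT (0.5 mg/mL) added for 3–4 h at 37 °C. Formazan dissolved in DMSO and absorbance read at 570 nm.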

[2] = tested on: A549; experiment: Cytotoxicity against human A549 cells assessed as reduction in cell viability measured after 48 hrs by MTT assay; assay type: functional, cell-based; conditions: A549, 48 h; method in brief: as §1
[3] = tested on: SK-MEL-28; experiment: Cytotoxicity against human SK-MEL-28 cells assessed as reduction in cell viability measured after 48 hrs by MTT assay; assay type: functional, cell-based; conditions: SK-MEL-28, 48 h; method in brief: as §1
[4] = tested on: HCT-116; experiment: Cytotoxicity against human HCT-116 cells assessed as reduction in cell viability measured after 48 hrs by MTT assay; assay type: functional, cell-based; conditions: HCT-116, 48 h; method in brief: as §1
[5] = Cytotoxicity against human BEAS-2B cells assessed as reduction in cell viability measured after 48 hrs by MTT assay; assay type: toxicity, cell-based; method in brief: as §1
[6] = tested on: SK-MEL-28; experiment: Induction of cell cycle arrest in human SK-MEL-28 cells assessed as accumulation of cells at G0/G1 phase at 4.13 uM incubated for 48 hrs by flow cytometry (reference value: 79.59%); assay type: functional
[7] = tested on: SK-MEL-28; experiment: Induction of cell cycle arrest in human SK-MEL-28 cells assessed as accumulation of cells at S phase at 4.13 uM incubated for 48 hrs by flow cytometry (reference value: 6.34%); assay type: functional
[8] = tested on: SK-MEL-28; experiment: Induction of cell cycle arrest in human SK-MEL-28 cells assessed as accumulation of cells at G2/M phase at 4.13 uM incubated for 48 hrs by flow cytometry (reference value: 13.14%); assay type: functional
[9] = molecular target: Tubulin (Homo sapiens) (UniProt P68371+Q9H4B7+P0DPH7+P68366+Q13509+Q71U36+P04350+Q3ZCM7+P07437+P68363+Q9BQE3+Q6PEY2+Q13885+Q9BVA1+Q9BUF5); experiment: Inhibition of tubulin polymerization (unknown origin) at 3 uM measured after 1 hr relative to control; assay type: protein-complex assay
Method in brief: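 Fluorescence-based tubulin polymerization kit: tubulin, GTP and tubulin glycerol buffer mixed and added to compound (from 10x stocks), enhancer and inhibitor reference standards, and blanks in a plate prewarmed to 37 °C. Read kinetically for 1 h at ex 360/em 450 nm.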

Row | SMILES | IC50 [1] [µM] | IC50 [2] [µM] | IC50 [3] [µM] | IC50 [4] [µM] | IC50 at 48 h [5] [µM] | Activity [6] [%] | Activity [7] [%] | Activity [8] [%] | inhibition [9] [%]
1 | N#Cc1ccc(-n2nc(-c3c[nH]c4ccccc34)cc2/N=C2/NC(=O)CS2)cc1 | > 50 | 34 | 25.4 | > 50 |  |  |  |  | 
2 | CCn1cc(-c2cc(/N=C3/NC(=O)CS3)n(-c3cccc(Cl)c3)n2)c2cc(Br)ccc21 | > 50 | > 50 | 31.4 | > 50 |  |  |  |  | 
3 | CCn1cc(-c2cc(/N=C3/NC(=O)CS3)n(-c3ccc(Cl)cc3)n2)c2ccccc21 | > 50 | 38.7 | 29.7 | 37.9 | > 50 |  |  |  | 
4 | Cn1cc(-c2cc(/N=C3/NC(=O)CS3)n(-c3ccc(Cl)cc3)n2)c2ccccc21 | > 50 | 30.2 | > 50 | > 50 |  |  |  |  | 
5 | Cn1cc(-c2cc(/N=C3/NC(=O)CS3)n(-c3ccc(C#N)cc3)n2)c2cc(Br)ccc21 | 10.6 | > 50 | > 50 | 37.3 |  |  |  |  | 
6 | COc1ccc2[nH]cc(-c3cc(/N=C4/NC(=O)CS4)n(-c4ccc(Cl)cc4)n3)c2c1 | 39.4 | 20.9 | 11.3 | 11.2 |  |  |  |  | 
7 | CCN(CC)CCNC(=O)c1c(C)[nH]c(/C=C2\C(=O)Nc3ccc(F)cc32)c1C [SUNITINIB] | 15.3 | 5.73 | 4.13 | 10.7 | 6.09 | 76.33 | 5.09 | 17.92 | 
8 | O=C1CS/C(=N\c2cc(-c3cn(Cc4ccccc4)c4ccccc34)nn2-c2ccc(Cl)cc2)N1 | > 50 | 46.4 | > 50 | > 50 |  |  |  |  | 
9 | CCc1ccccc1-n1nc(-c2cn(C)c3ccc(OC)cc23)cc1/N=C1/NC(=O)CS1 | > 50 | > 50 | 28 | 34.1 | > 50 |  |  |  | 
10 | COc1ccc2[nH]cc(-c3cc(/N=C4/NC(=O)CS4)n(-c4cccc(Cl)c4)n3)c2c1 | > 50 | 22.6 | 6.22 | 10.8 | 21.7 |  |  |  | 
11 | O=C1CS/C(=N\c2cc(-c3c[nH]c4ccccc34)nn2-c2ccc(Cl)cc2)N1 | > 50 | 16.4 | 12.8 | 13.8 |  |  |  |  | 
12 | CCc1ccccc1-n1nc(-c2cn(CC)c3ccccc23)cc1/N=C1/NC(=O)CS1 | > 50 | 33 | > 50 | 19.8 |  |  |  |  | 
13 | CCc1ccccc1-n1nc(-c2cn(CC)c3ccc(OC)cc23)cc1/N=C1/NC(=O)CS1 | > 50 | 24.2 | 26.8 | 45.8 |  |  |  |  | 
14 | CC(=O)O[C@H]1C(=O)[C@@]2(C)[C@H]([C@H](OC(=O)c3ccccc3)[C@]3(O)C[C@H](OC(=O)[C@H](O)[C@@H](NC(=O)c4ccccc4)c4ccccc4)C(C)=C1C3(C)C)[C@]1(OC(C)=O)CO[C@@H]1C[C@@H]2O |  |  |  |  |  |  |  |  | 60
15 | CCc1ccccc1-n1nc(-c2cn(CC)c3ccc(Br)cc23)cc1/N=C1/NC(=O)CS1 | > 50 | 33.9 | 34.3 | > 50 |  |  |  |  | 
16 | CCn1cc(-c2cc(/N=C3/NC(=O)CS3)n(-c3ccc(C#N)cc3)n2)c2ccccc21 | 18.6 | 39.2 | 25 | > 50 | > 50 |  |  |  | 
17 | O=C1CS/C(=N\c2cc(-c3c[nH]c4ccccc34)nn2-c2ccccc2)N1 | > 50 | 22.5 | 34 | > 50 | > 50 |  |  |  | 
18 | CCc1ccccc1-n1nc(-c2c[nH]c3ccc(OC)cc23)cc1/N=C1/NC(=O)CS1 | 10.8 | 25.8 | > 50 | 18 | 32 |  |  |  | 

Row | SMILES | IC50 [1] [µM] | IC50 [2] [µM] | IC50 [3] [µM] | IC50 [4] [µM] | IC50 at 48 h [5] [µM] | Activity [6] [%] | Activity [7] [%] | Activity [8] [%] | inhibition [9] [%]
19 | Cn1cc(-c2cc(/N=C3/NC(=O)CS3)n(-c3ccc(Cl)cc3)n2)c2cc(Br)ccc21 | 11.3 | 19.2 | 26.9 | 13.5 | > 50 |  |  |  | 
20 | Cn1cc(-c2cc(/N=C3/NC(=O)CS3)n(-c3cccc(Cl)c3)n2)c2ccccc21 | > 50 | 22.9 | 26.1 | 23.6 |  |  |  |  | 
21 | CCc1ccccc1-n1nc(-c2c[nH]c3ccccc23)cc1/N=C1/NC(=O)CS1 | 18.5 | 25.3 | 23.2 | 36.8 | 14.8 |  |  |  | 
22 | CCn1cc(-c2cc(/N=C3/NC(=O)CS3)n(-c3ccc(Cl)cc3)n2)c2cc(OC)ccc21 | 14.2 | 48.1 | > 50 | > 50 | > 50 |  |  |  | 
23 | Cn1cc(-c2cc(/N=C3/NC(=O)CS3)n(-c3cccc(Cl)c3)n2)c2cc(Br)ccc21 | 26 | 32.8 | 17 | 20.7 |  |  |  |  | 
24 | CCn1cc(-c2cc(/N=C3/NC(=O)CS3)n(-c3cccc(Cl)c3)n2)c2cc(OC)ccc21 | 36.4 | 16.9 | > 50 | 14.8 |  |  |  |  | 
25 | O=C1CS/C(=N\c2cc(-c3cn(Cc4ccccc4)c4ccccc34)nn2-c2cccc(Cl)c2)N1 | > 50 | > 50 | > 50 | > 50 | > 50 |  |  |  | 
26 | COc1ccc2c(c1)c(-c1cc(/N=C3/NC(=O)CS3)n(-c3cccc(Cl)c3)n1)cn2C | 23.4 | > 50 | > 50 | 22.2 |  |  |  |  | 
27 | CCc1ccccc1-n1nc(-c2cn(C)c3ccccc23)cc1/N=C1/NC(=O)CS1 | > 50 | 39.1 | 49.9 | > 50 |  |  |  |  | 
28 | CCn1cc(-c2cc(/N=C3/NC(=O)CS3)n(-c3ccc(C#N)cc3)n2)c2cc(Br)ccc21 | 11 | 36.6 | 32.1 | > 50 |  |  |  |  | 
29 | CCc1ccccc1-n1nc(-c2cn(C)c3ccc(Br)cc23)cc1/N=C1/NC(=O)CS1 | > 50 | > 50 | > 50 | > 50 |  |  |  |  | 
30 | CCc1ccccc1-n1nc(-c2cn(Cc3ccccc3)c3ccccc23)cc1/N=C1/NC(=O)CS1 | > 50 | 36.5 | 33.8 | 35.8 | 27.4 |  |  |  | 
31 | Cn1cc(-c2cc(/N=C3/NC(=O)CS3)n(-c3ccc(C#N)cc3)n2)c2ccccc21 | > 50 | 37.2 | 22.7 | 25.1 |  |  |  |  | 
32 | CCn1cc(-c2cc(/N=C3/NC(=O)CS3)n(-c3cccc(Cl)c3)n2)c2ccccc21 | 21.2 | 26 | 26 | > 50 |  |  |  |  | 
33 | N#Cc1ccc(-n2nc(-c3cn(Cc4ccccc4)c4ccccc34)cc2/N=C2/NC(=O)CS2)cc1 | > 50 | 22.3 | > 50 | 33.1 |  |  |  |  | 
34 | COc1ccc2c(c1)c(-c1cc(/N=C3/NC(=O)CS3)n(-c3ccc(Cl)cc3)n1)cn2Cc1ccccc1 | > 50 | > 50 | > 50 | > 50 |  |  |  |  | 
35 | CCn1cc(-c2cc(/N=C3/NC(=O)CS3)n(-c3ccc(Cl)cc3)n2)c2cc(Br)ccc21 | 18.4 | 33.7 | 24.9 | > 50 |  |  |  |  | 
